Read-outs that look alike come from different tables or passages of the source. Marks after values point to notes of the source that are not given here.
How the values were obtained:
[1] = assay type: in vivo, human; settings: for time to steady-state PK based on Ctrough: continuous once-daily dosing combined with chemotherapy
Summary of the method: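 Samples were taken predose and 0.5–8 h (24 h per footnote) post-dose with once-daily dosing. AUC0-24, Cmax, tmax and Ctrough were derived using actual times, and predose BLQ values were set to 0. Accumulation ratio was C1D14/C1D1 or C1D21/C1D8 of induction. Steady state was judged from Ctrough across cycles, and consolidation data pooled both regimens (ME or ARA-C).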

plasma 2-HG = test: Plasma 2-HG pharmacodynamics in patients with newly diagnosed mIDH1/2 AML; assay type: in vivo, human; settings: for reduction of mean trough plasma 2-HG concentrations (up to): after multiple doses, combined with chemotherapy; for mean reduction in plasma 2-HG concentration: enasidenib started C1D1, by induction C1D14
Summary of the method: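 Plasma was sampled within 30 min predose and at 0.5, 2, 4, 6, 8 (and 24, per footnote) h on induction C1D1/C1D14 and consolidation C1D1; the delayed-start cohort was sampled on C1D8/C1D21. 2-HG was measured by surrogate-analyte (¹³C₅ 2-HG) LC-MS/MS, LLOQ 30 ng/mL, with BLQ set to LLOQ. AUEC0-8, AUEC0-24, BAUEC0-24 and Rtrough used actual times. C1D14 reductions were grouped by best overall response: CR; IR (CRi, CRp, MLFS, PR); NR (SD, PD).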

bone marrow 2-HG = test: Bone marrow 2-HG pharmacodynamics in patients with newly diagnosed mIDH1/2 AML; assay type: in vivo, human; settings: after multiple doses; combined with chemotherapy
Summary of the method: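 Bone marrow aspirates from patients on oral ivosidenib or enasidenib once daily plus chemotherapy. 2-HG was quantified by LC-MS/MS using a qualified surrogate analyte method, with ¹³C₅ 2-HG as the surrogate for calibrators and QCs. LLOQ was 10 ng/mL, and BLQ values were set to LLOQ. Percentage reduction from baseline was computed using actual times relative to dosing.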

[2] = cited from earlier work
2-HG [3] = settings: cited from earlier work; for plasma 2-HG reduction from baseline, maximum / plasma 2-HG reduction from baseline, median: enasidenib 100 mg once daily
[4] = test system: advanced mIDH2 hematologic malignancies; settings: cited from earlier work
IDH2-R172 = settings: preclinical and in vitro data; cited from earlier work
[5] = cited from earlier work; remark: listed apart in the source
2-HG [6] = settings: ivosidenib 500 mg once daily single agent, cited from earlier work
mIDH1 R/R AML = settings: patients with mIDH1 R/R AML; ivosidenib 500 mg once daily; cited from earlier work
CYP3A4 = settings: healthy participants; cited from earlier work
[7] = enasidenib 100 mg QD + chemotherapy, Consolidation C1D1
[8] = enasidenib 100 mg QD starting day 1 + chemotherapy, Induction C1D1
[9] = enasidenib 100 mg QD starting day 1 + chemotherapy, Induction C1D14
[10] = enasidenib 100 mg QD starting day 8 + chemotherapy, Induction C1D8
[11] = enasidenib 100 mg QD starting day 8 + chemotherapy, Induction C1D21
[12] = ivosidenib 500 mg QD + chemotherapy, Consolidation C1D1
[13] = ivosidenib 500 mg QD + chemotherapy, Induction C1D14 / induction C1D1
[14] = ivosidenib 500 mg QD + chemotherapy, Induction C1D1
[15] = ivosidenib 500 mg QD + chemotherapy, Induction C1D14

CC(C)(O)CNc1nc(Nc2ccnc(C(F)(F)F)c2)nc(-c2cccc(C(F)(F)F)n2)n1 [Enasidenib, enasidenib]
time to steady-state PK based on Ctrough [1]: ≤ 14 days
Racc AUC0-24 (accumulation ratio based on AUC0-24), mean (SD) [1, 7]: 7.93 (4.29); 18
Racc Cmax (accumulation ratio based on Cmax), mean (SD) [1, 7]: 7.15 (4.59); 24
reduction of mean trough plasma 2-HG concentrations (up to) (plasma 2-HG): ≤ 99%
%BAUEC0-24 (percentage reduction of plasma 2-HG based on AUEC0-24), mean (RSD%) (plasma 2-HG; [7]): 80.6 (25.1); 21%
%Rtrough (percentage reduction of plasma 2-HG at the end of a dosing interval), mean (RSD%) (plasma 2-HG; [7]): 77.1 (37.8); 21%
Plasma 2-HG AUEC0-24, mean (RSD%) (plasma 2-HG; [7]): 1800 (116.1); 21 ng • h/mL
%BAUEC0-24 (percentage reduction of plasma 2-HG based on AUEC0-24), mean (RSD%) (plasma 2-HG; [8]): 18.7 (108.0); 57%
%Rtrough (percentage reduction of plasma 2-HG at the end of a dosing interval), mean (RSD%) (plasma 2-HG; [8]): 37.8 (68.2); 57%
%BAUEC0-24 (percentage reduction of plasma 2-HG based on AUEC0-24), mean (RSD%) (plasma 2-HG; [9]): 85.0 (24.7); 45%
%Rtrough (percentage reduction of plasma 2-HG at the end of a dosing interval), mean (RSD%) (plasma 2-HG; [9]): 84.7 (24.6); 45%
Plasma 2-HG AUEC0-24, mean (RSD%) (plasma 2-HG; [9]): 2030 (134.4); 45 ng • h/mL
%BAUEC0-24 (percentage reduction of plasma 2-HG based on AUEC0-24), mean (RSD%) (plasma 2-HG; [10]): 73.9 (28.1); 16%
%Rtrough (percentage reduction of plasma 2-HG at the end of a dosing interval), mean (RSD%) (plasma 2-HG; [10]): 82.8 (18.0); 16%
Plasma 2-HG AUEC0-24, mean (RSD%) (plasma 2-HG; [10]): 3960 (72.5); 16 ng • h/mL
%BAUEC0-24 (percentage reduction of plasma 2-HG based on AUEC0-24), mean (RSD%) (plasma 2-HG; [11]): 83.1 (34.6); 15%
%Rtrough (percentage reduction of plasma 2-HG at the end of a dosing interval), mean (RSD%) (plasma 2-HG; [11]): 82.3 (40.5); 15%
Plasma 2-HG AUEC0-24, mean (RSD%) (plasma 2-HG; [11]): 1670 (130.2); 15 ng • h/mL
mean reduction in plasma 2-HG concentration (plasma 2-HG; patients with IDH2-R140 mutations (n = 41)): 89.3%
mean reduction in plasma 2-HG concentration (plasma 2-HG; patients with IDH2-R172 mutations (n = 14)): 76.9%
arithmetic mean percentage reduction of plasma 2-HG based on BAUEC0-8 (plasma 2-HG; enasidenib starting on induction C1D1, following the first enasidenib dose): 7.1%
reduction in plasma 2-HG AUEC0-8 (plasma 2-HG; enasidenib starting on induction C1D8, at C1D8): 71.6%
median 2-HG reduction (plasma 2-HG; in this study, enasidenib combined with chemotherapy): > 75%
reduction of mean trough bone marrow 2-HG concentrations (up to) (bone marrow 2-HG): up to 99%
terminal half-life ([2]; enasidenib single agent): ≈ 137 hours
time to steady state ([2]; enasidenib single agent): ≤ 29 days
accumulation ([2]; once-daily administration, ref data on file): ≈ 10 fold
plasma 2-HG reduction from baseline, maximum (2-HG [3]; IDH2-R140Q mutations): 99%
plasma 2-HG reduction from baseline, median (2-HG [3]; IDH2-R140Q mutations): 93%
plasma 2-HG reduction from baseline, maximum (2-HG [3]; IDH2-R172K mutations): 94%
plasma 2-HG reduction from baseline, median (2-HG [3]; IDH2-R172K mutations): 28%
median reduction in 2-HG concentrations from baseline (2-HG [3]; enasidenib dose of 100 mg): 90.4%
median reduction in 2-HG concentrations from baseline (2-HG [3]; enasidenib doses of <100 mg): 92.4%
median reduction in 2-HG concentrations from baseline (2-HG [3]; enasidenib doses of >100 mg): 93.1%
ORR ([4]; all patients receiving enasidenib 100 mg once daily): 38.5%
ORR ([4]; enasidenib 100 mg once daily, patients with IDH2-R140 mutations): 35.4%
ORR ([4]; enasidenib 100 mg once daily, patients with IDH2-R172 mutations): 53.3%
potency against IDH2-R172 compared with IDH2-R140 (IDH2-R172): less potent

N#Cc1ccnc(N2C(=O)CC[C@H]2C(=O)N(c2cncc(F)c2)[C@H](C(=O)NC2CC(F)(F)C2)c2ccccc2Cl)c1 [Ivosidenib, ivosidenib]
time to steady-state PK based on Ctrough [1]: ≤ 14 days
Racc AUC0-24 (accumulation ratio based on AUC0-24), mean (SD) [1, 12]: 1.38 (0.83); 24
Racc Cmax (accumulation ratio based on Cmax), mean (SD) [1, 12]: 1.21 (0.69); 30
Racc AUC0-24 (accumulation ratio based on AUC0-24), mean (SD) [1, 13]: 2.35 (1.2); 38
Racc Cmax (accumulation ratio based on Cmax), mean (SD) [1, 13]: 1.69 (0.71); 49
reduction of mean trough plasma 2-HG concentrations (up to) (plasma 2-HG): ≤ 99%
%BAUEC0-24 (percentage reduction of plasma 2-HG based on AUEC0-24), mean (RSD%) (plasma 2-HG; [12]): 91.0 (16.9); 28%
%Rtrough (percentage reduction of plasma 2-HG at the end of a dosing interval), mean (RSD%) (plasma 2-HG; [12]): 90.7 (17.2); 28%
Plasma 2-HG AUEC0-24, mean (RSD%) (plasma 2-HG; [12]): 1090 (39.8); 29 ng • h/mL
%BAUEC0-24 (percentage reduction of plasma 2-HG based on AUEC0-24), mean (RSD%) (plasma 2-HG; [14]): 53.0 (30.5); 48^b %
%Rtrough (percentage reduction of plasma 2-HG at the end of a dosing interval), mean (RSD%) (plasma 2-HG; [14]): 80.8 (28.1); 48^b %
%BAUEC0-24 (percentage reduction of plasma 2-HG based on AUEC0-24), mean (RSD%) (plasma 2-HG; [15]): 90.0 (23.8); 46%
%Rtrough (percentage reduction of plasma 2-HG at the end of a dosing interval), mean (RSD%) (plasma 2-HG; [15]): 89.8 (23.9); 46%
Plasma 2-HG AUEC0-24, mean (RSD%) (plasma 2-HG; [15]): 1120 (51.8); 47 ng • h/mL
reduction of mean trough bone marrow 2-HG concentrations (up to) (bone marrow 2-HG): up to 99%
half-life ([5]; ivosidenib 500 mg once daily single agent, after a single dose): 93 h
accumulation ratio ([5]; ivosidenib 500 mg once daily single agent, after multiple doses): ≈ 2 fold
time to steady state based on observed Ctrough ([5]; ivosidenib 500 mg once daily single agent): ≤ 14 days
ivosidenib clearance with concomitant moderate or strong CYP3A4 inhibitors ([5]; patients, phase 1 single-agent study): decreased
patients achieving a ≥90% reduction in plasma 2-HG concentrations (2-HG [6]; after multiple doses): 71%
reduction in bone marrow 2-HG concentrations (2-HG [6]): > 90%
overall response rate (ORR) (mIDH1 R/R AML): 41.6%
AUC parameters when coadministered with itraconazole (CYP3A4): increased
Cmax when coadministered with itraconazole (CYP3A4): unaffected
